In the library only some 1.6% were active in any assay of this set; here they are far more common.
Rpn11 block: blocks the human proteasome subunit Rpn11; O00487; human 26S proteasome, Ub4-pepOG fluorescence polarization; 20S core pre-blocked with epoxomicin; calls only at 20 µM; 360,000 tested, 0.59% active; AID 588493;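 active = inhibition at 20 µM, scaled to each plate's controls, above about 33%, limit read from the data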
CSN inh: inhibitors of human CSN-mediated cullin deneddylation; Q92905; Purified CSN, SCF-Nedd8-OG deneddylation, fluorescence polarization; AID 651999; 360,000 tested, 0.38% active; inhibition, % at 12.5 µM;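 active = pattern-corrected inhibition above about 35%, with an unprinted fluorescence ratio check between 0.5 and 1.5, limit read from the data, passing the limit was not always enough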;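 also: 0% = enzyme with substrate and 100% = substrate without enzyme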
Target sequence (Q92905 whole entry, looked up, one chain of several): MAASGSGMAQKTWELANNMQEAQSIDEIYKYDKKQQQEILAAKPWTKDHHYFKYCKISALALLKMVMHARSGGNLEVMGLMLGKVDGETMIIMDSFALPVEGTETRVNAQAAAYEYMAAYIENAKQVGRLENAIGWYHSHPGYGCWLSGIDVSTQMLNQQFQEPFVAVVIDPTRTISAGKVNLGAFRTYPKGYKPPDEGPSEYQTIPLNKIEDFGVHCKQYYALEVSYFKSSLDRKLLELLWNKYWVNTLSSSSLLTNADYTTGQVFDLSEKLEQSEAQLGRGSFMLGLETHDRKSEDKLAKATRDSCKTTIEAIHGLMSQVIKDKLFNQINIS
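Assay system: HEK293T-derived human Csn5 enzyme; quantity: 0.24 nM enzyme; medium: Tris/NaCl/DTT buffer, pH 7.5; also added: substrate SCFSkp2-Nedd8OG, 10 nM; doses: 12.5 µM compound; schedule: 90 min reaction at room temperature; signal: FP; read-out: % inhibition of substrate cleavage by Csn5; benchmarks: substrate-only high control, full reaction low control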
PKA-R1A act: activates the PKA-R1A holoenzyme complex; PKA-R1A dissociation, Cy5-IP20 fluorescence polarization; scaled: DMSO 0%, 113 µM cGMP 100%; activation, % at 11.4 µM; 340,000 tested, 0.083% active; AID 504707;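 active = percent activation above the mean of all tested compounds plus 3 SD, cut at about 19% in these data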;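 also: higher means more PKAc released from R1A so a rise in polarization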
PKA-R2B act: PKA-R2B complex activation; 340,000 tested, 0.079% active; P22694+P31323; PKA-R2B holoenzyme dissociation, Cy5-IP20 fluorescence polarization; R2B truncated from residue 108, S112A mutant; 0% DMSO only, 100% 113 µM cGMP; AID 504700; activation, % at 11.4 µM;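 active = activation above a cutoff set at the mean over all compounds plus 3 SD, cut at about 18% in these data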;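 also: higher means more holoenzyme dissociation and a rise in polarization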
TPT1 inhibitor: inhibitors of Candida albicans tRNA 2'-phosphotransferase TPT1; recombinant caTPT1, FP RNA substrate dephosphorylation; inhibition, % at 5 µM; 300,000 tested, 0.81% active;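 active = inhibition above the mean of all tested compounds plus 3 SD, set per screening campaign, cut at about 24% in these data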;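 also: plate controls were DMSO alone for no effect and ferristatin control at 100 nM for full effect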
HNF4A DNA FP: change in binding of human HNF4 alpha to DNA; AID 1224865; HNF4a-FITC DNA binding, fluorescence polarization, 1 h; activity change, % at 10 µM; 360,000 tested, 0.3% active; P41235; in the data active = activity change above about 30%, passing the limit was not always enough
Starred values were filed as active, the others as inactive; ! = not active in a repeat.

Screening Cc1c(C)c2c(OCC(=O)Nc3cccnc3)cc3c(c2oc1=O)CCC(C)(C)O3 returned Rpn11 block inactive, CSN inh 11, PKA-R1A act 17, PKA-R2B act 0, TPT1 inhibitor -1 and HNF4A DNA FP 55*.
For Clc1ccc(OCCOCCN2CCCCC2)c(Br)c1 the results were Rpn11 block inactive, CSN inh -7, PKA-R1A act 19*, PKA-R2B act 7, TPT1 inhibitor -2 and HNF4A DNA FP -2.
For COc1ccc(F)cc1S(=O)(=O)Nc1cccc(C(=O)O)c1 the results were Rpn11 block inactive, CSN inh -6, PKA-R1A act 0, PKA-R2B act 0, TPT1 inhibitor -3 and HNF4A DNA FP 7.
`O=C(OCC(=O)N1CCN(C(=O)c2ccco2)CC1)c1ccc(S(=O)(=O)N2CCCCC2)cc1` gave Rpn11 block inactive, CSN inh -1, PKA-R1A act -7, PKA-R2B act 2, TPT1 inhibitor 0 and HNF4A DNA FP 50*.
`O=C1c2cc(CO)cc(O)c2C(=O)c2c(O[C@@H]3OC(CO)[C@@H](O)[C@@H](O)[C@@H]3O)cccc21` (stereo partly specified) gave Rpn11 block inactive, CSN inh -2, PKA-R1A act -3, PKA-R2B act -4, TPT1 inhibitor -1 and HNF4A DNA FP 0.
For NS(=O)(=O)c1ccc(N/N=C/c2cn(-c3ccccc3)nc2-c2ccccc2)c([N+](=O)[O-])c1 the results were Rpn11 block inactive, CSN inh -3, PKA-R1A act -9, PKA-R2B act 7, TPT1 inhibitor 4 and HNF4A DNA FP 2.
Screening CCCCCCCC1CC(CSc2ncn[nH]2)OC1=O (stereo unspecified) returned Rpn11 block inactive, CSN inh 54*, PKA-R1A act -3, PKA-R2B act -15, TPT1 inhibitor -13 and HNF4A DNA FP 0.
Screening O=c1c(Cl)c(Cl)cnn1-c1ccccc1 returned Rpn11 block inactive, CSN inh -4, PKA-R1A act -5, PKA-R2B act 0 and HNF4A DNA FP -1.
Screening COc1ccccc1-n1cnc2cc(C(=O)N3CCOCC3)ccc21 returned Rpn11 block inactive, CSN inh -5, PKA-R1A act -7, PKA-R2B act -7, TPT1 inhibitor 1 and HNF4A DNA FP 4.
Screening CCS(=O)(=O)N1N=C(c2cccc(NS(C)(=O)=O)c2)CC1c1ccc(C)cc1 (stereo unspecified) returned CSN inh 73*, PKA-R1A act -12, PKA-R2B act -7, TPT1 inhibitor 13 and HNF4A DNA FP 159.
For CCC(/C=C1\Oc2ccc(OC)cc2N1C)=C\c1sc2ccccc2[n+]1CCCS(=O)(=O)[O-] the results were CSN inh 73*, PKA-R1A act -3, PKA-R2B act -9 and HNF4A DNA FP 170.
O=C(O)C(c1ccccc1)c1ccccc1 was read as Rpn11 block inactive, CSN inh 2, PKA-R1A act -12, PKA-R2B act 2, TPT1 inhibitor -5 and HNF4A DNA FP 0.
CCOC(=O)c1c(CSc2ccccc2)n(C)c2cc(Br)c(OCC(O)CNC(CO)(CO)CO)cc12 (stereo unspecified) was read as Rpn11 block inactive, CSN inh 71*, PKA-R1A act -4, PKA-R2B act -6, TPT1 inhibitor 1 and HNF4A DNA FP 3.
N#CC1=C(N)SC(N)=C(C#N)C1CCC1CCCCC1 was read as TPT1 inhibitor 110*.
For O=c1c(Cc2ccccc2)c(O)ccn1Cc1ccc2c(c1)OCO2 the results were Rpn11 block inactive, CSN inh -2, PKA-R1A act -10, PKA-R2B act -4, TPT1 inhibitor -4 and HNF4A DNA FP -2.
For Cc1ccc2c(CSc3nnc4ccccn34)cc(=O)oc2c1C the results were Rpn11 block inactive, CSN inh 2, PKA-R1A act -10, PKA-R2B act -6, TPT1 inhibitor 4 and HNF4A DNA FP 0.
Screening CC(C)C(NC(=O)C1(NC(=O)OCc2ccccc2)CCCC1)C(=O)O (stereo unspecified) returned Rpn11 block inactive, CSN inh -3, PKA-R1A act 3, PKA-R2B act -3 and HNF4A DNA FP -1.
For COC(=O)Nc1ccc(N2CCOCC2)c(S(=O)(=O)N2CCOCC2)c1 the results were Rpn11 block inactive, CSN inh -1, PKA-R1A act -8, PKA-R2B act -2, TPT1 inhibitor -3 and HNF4A DNA FP 8.
CCNC(=O)COC(=O)c1cccc(Br)c1 was read as Rpn11 block inactive, CSN inh 1, PKA-R1A act 3, PKA-R2B act 1, TPT1 inhibitor 1 and HNF4A DNA FP -6.
`COc1cc2ccccc2nn1` gave Rpn11 block inactive, CSN inh -3, PKA-R1A act -8, PKA-R2B act -11, TPT1 inhibitor -6 and HNF4A DNA FP 1.
Screening Cc1cc(C)c[n+](-c2nc3ccccc3nc2C(=C=[N-])C#N)c1 returned Rpn11 block inactive, CSN inh 33, PKA-R1A act 8, PKA-R2B act 3, TPT1 inhibitor 1 and HNF4A DNA FP 44*!.
Cc1ccc(NS(=O)(=O)c2cccc([N+](=O)[O-])c2)nc1 was read as Rpn11 block inactive, CSN inh 7, PKA-R1A act -2, PKA-R2B act -5, TPT1 inhibitor 2 and HNF4A DNA FP -1.
CCOC(=O)C1C(=O)NC(SCC(=O)Nc2nccs2)=C(C#N)C1c1ccccc1OCC (stereo unspecified) was read as Rpn11 block active, CSN inh 8, PKA-R1A act -3, PKA-R2B act 3, TPT1 inhibitor 5 and HNF4A DNA FP 2.
Screening CC(=O)Nc1ccc(S(=O)(=O)Nc2nc3ccccc3nc2Nc2cccc(O)c2)cc1 returned Rpn11 block inactive, CSN inh 2, PKA-R1A act -4, PKA-R2B act -3, TPT1 inhibitor 3 and HNF4A DNA FP -1.
Screening Cc1ccc(NC(=O)c2ccc(Cl)c(N3C(=O)CCC3=O)c2)cc1 returned Rpn11 block inactive, CSN inh -1, PKA-R1A act -9, PKA-R2B act -4, TPT1 inhibitor 1 and HNF4A DNA FP 55*.
For Cc1csc(SCC(=O)Nc2cccc(S(=O)(=O)N3CCCC3)c2)n1 the results were Rpn11 block inactive, CSN inh 106*, PKA-R1A act 2, PKA-R2B act -10, TPT1 inhibitor 2 and HNF4A DNA FP -3.
`CCCCC12CN3CCN(CC(C3)/C1=N\NC(=O)Nc1ccccc1)C2` gave Rpn11 block inactive, CSN inh 42*, PKA-R1A act -2, PKA-R2B act -14, TPT1 inhibitor 0 and HNF4A DNA FP 3.
